# Test results taken from PubChem BioAssay.
# The source made the active and inactive calls.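 How the source made its calls, unless noted: active means fluorescence slope after compound addition differing from the mean of all tested samples at 99.7% confidence, mostly higher but some lower; inactive means the rest.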
# Key:
# [1] = inhibitors of TNFa-induced NFkB p65 translocation, primary screen, imaging, HUVEC, MLSMR starter and 10KST1 sets (AID 438;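 active means inhibition above 20% together with a positive visual image hit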;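 further: compound added about 3h40 before a 20 min TNFalpha stimulation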;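 on inhibition: signal is the nuclear over cytoplasmic p65 intensity ratio per well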); conditions: HUVEC TNFa-induced p65 nuclear translocation; cell count: measured here: nuclei count (cytotoxicity indicator), at 2.08 µM; inhibition: at 2 µM, stronger effect = higher value, 0% TNFa-plus-vehicle, 100% no-TNFa wells
# [2] = inhibitors of mutant huntingtin aggregation, primary screen, imaging, exon1htt(103Q)mCFP cells, high-content imaging (AID 483;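 active means visual image review flags a hit and inhibition of aggregation exceeds 20%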;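 further: compound exposure lasted 3 days before fixation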;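 on nuclei count: percent of the per-plate median nuclei count of sample wells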); conditions: exon1htt(103Q)mCFP cell line, aggregate imaging, at 2 µM; inhibition of aggregation: stronger effect = higher value; nuclei count: measured here: cell count, toxicity
# [3] = inhibitors of E-selectin induction by TNFa, primary screen, imaging, HUVEC, immunofluorescence, MLSMR starter and 10KST1 sets (AID 487;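 active means visually confirmed hit in the image check and inhibition above 20%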;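 on inhibition: signal is fraction of cell area covered by stained E-selectin grains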;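 on nuclei count: 100% = median nuclei count of all wells on the same plate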); conditions: HUVEC TNFalpha-induced E-selectin immunofluorescence imaging, at 2 µM; inhibition: stronger effect = higher value; nuclei count: measured here: cell number, toxicity
# [4] = target: Voltage-gated potassium channel subunit beta-2 (Rattus norvegicus) (UniProt P62483); assay: KvBeta enzyme negative modulators, primary screen, biochemical, NADPH fluorescence (AID 622;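 active means fluorescence slope higher than the sample average by over 3 SD, cut at about -0.22 in these data, passing the limit was not always enough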;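 further: slope of raw intensity against log time taken from 70 to 1610 s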); conditions: recombinant KvBeta, 4-cyanobenzaldehyde reduction, at 10 µM, stronger effect = higher value
# Sequence of Voltage-gated potassium channel subunit beta-2 (Rattus norvegicus) (P62483 whole entry, looked up): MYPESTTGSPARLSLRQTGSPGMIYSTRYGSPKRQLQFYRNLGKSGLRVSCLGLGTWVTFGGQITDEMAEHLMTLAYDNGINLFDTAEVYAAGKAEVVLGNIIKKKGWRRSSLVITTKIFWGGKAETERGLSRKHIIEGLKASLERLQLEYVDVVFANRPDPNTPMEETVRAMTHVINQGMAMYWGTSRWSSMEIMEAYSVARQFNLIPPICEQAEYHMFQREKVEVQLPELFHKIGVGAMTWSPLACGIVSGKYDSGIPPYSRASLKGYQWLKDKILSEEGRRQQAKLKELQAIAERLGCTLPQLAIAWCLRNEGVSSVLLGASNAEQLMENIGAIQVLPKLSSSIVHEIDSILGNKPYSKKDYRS
# [5] = target: Voltage-gated potassium channel subunit beta-2 (Rattus norvegicus) (UniProt P62483); assay: KvBeta positive modulators, primary screen, biochemical, NADPH fluorescence (AID 623;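 active means NADPH fluorescence slope more negative than the mean of all samples by about 3 SD, 99.7% confidence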;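 further: fluorescence intensity change per second fitted from 20 to 320 s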); conditions: Recombinant KvBeta, NADPH fluorescence decrease slope, 10 min; at 10 µM; stronger effect = lower value
# [6] = target: Muscarinic acetylcholine receptor M4 (Homo sapiens) (UniProt P08173); assay: compounds altering M4/GIRK thallium flux, either direction, primary screen, M4 allosteric agonist project, cell-based, HEK293 M4/GIRK, BTC-AM (AID 625); conditions: at 10 µM, actives lie on both sides;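 further: thallium influx through GIRK channels coupled to M4 in HEK293 cells with BTC-AM dye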
# Sequence of Muscarinic acetylcholine receptor M4 (Homo sapiens) (P08173 whole entry, looked up): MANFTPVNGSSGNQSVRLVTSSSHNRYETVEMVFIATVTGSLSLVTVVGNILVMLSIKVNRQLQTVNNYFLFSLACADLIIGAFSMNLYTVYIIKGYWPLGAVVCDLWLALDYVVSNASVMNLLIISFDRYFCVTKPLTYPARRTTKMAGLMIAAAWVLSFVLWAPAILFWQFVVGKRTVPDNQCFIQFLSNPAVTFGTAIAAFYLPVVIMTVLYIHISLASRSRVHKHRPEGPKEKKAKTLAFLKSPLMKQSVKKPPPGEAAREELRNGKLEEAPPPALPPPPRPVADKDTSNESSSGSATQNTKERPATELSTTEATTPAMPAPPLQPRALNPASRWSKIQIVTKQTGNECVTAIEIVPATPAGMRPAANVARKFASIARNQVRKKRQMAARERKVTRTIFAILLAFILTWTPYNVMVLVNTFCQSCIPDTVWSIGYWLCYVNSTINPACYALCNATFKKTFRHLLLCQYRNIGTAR
# How it was run: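 Material: M4/GIRK1/GIRK2 stable HEK293 cell line. Medium: pH 7.3 thallium assay buffer. Dosing: single compound concentration, 10 µM final. Schedule: 1 h dye loading, 2 min kinetic read. Measured by: kinetic fluorescence with BTC-AM dye. Read-out: post-addition slope, 15–24 s, of baseline-normalized fluorescence. Benchmarks: carbachol and DMSO controls.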
# [7] = inhibitors of Sendai virus-induced IRF3 signaling, primary screen, TLR/RLR signaling modifier project, cell-based, Sendai virus stimulus, luciferase, 10K MLSCN set (AID 602276;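 active means inhibition at or above 50% at 10 µM; inactive means inhibition below 50%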;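 further: firefly luciferase from ISG56 promoter only with Renilla not read in this screen; 0% = Sendai virus plus DMSO and 100% = medium plus DMSO without virus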); conditions: HEK293 RL24 IRF3 luciferase reporter, at 10 µM, stronger effect = higher value
# [8] = inhibitors of poly I:C-induced TLR3 signaling, primary screen, cell-based, poly I:C stimulus, luciferase, 10K MLSCN set (AID 602277;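 active means inhibition of the reporter signal at or above 50%; inactive means inhibition below 50%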); conditions: HEK293-TLR3 RL24 IRF3 luciferase reporter, at 10 µM, stronger effect = higher value
Structure (SMILES),cell count [1],inhibition [1],inhibition of aggregation [2],nuclei count [2],inhibition [3],nuclei count [3],fluorescence slope [4],NADPH fluorescence slope [5],fluorescence slope [6],inhibition [7],inhibition [8]
COc1ccc(NS(=O)(=O)c2c(C)[nH]c(=O)[nH]c2=O)c(OC)c1,409,3.8% (inactive),7.4% (inactive),103%,-40.5% (inactive),113%,-0.565 (inactive),-2.6e-05 (inactive),0.00529 (inactive),7.23% (inactive),13.8% (inactive)
Cn1c(-c2ccccc2)c(CCO)c2ccccc21,578,13.7% (inactive),-2.6% (inactive),88.3%,-60.6% (inactive),152%,-0.559 (inactive),-3.6e-05 (inactive),0.00569 (inactive),6.84% (inactive),6.66% (inactive)
Cc1ccc(CN2C(=O)CCC2C(=O)NCC2CCCO2)cc1 (centres undefined),317,10.5% (inactive),-27.2% (inactive),91%,-16.2% (inactive),97.8%,-0.556 (inactive),-2.2e-05 (inactive),0.0066 (inactive),-7.7% (inactive),1.56% (inactive)
c1ccc(-c2nnc(CN3CCC4(CC3)OCCO4)o2)cc1,407,-6.8% (inactive),15.2% (inactive),70.5%,-27% (inactive),118%,-0.596 (inactive),1.6e-05 (inactive),0.0059 (inactive),8.62% (inactive),10.2% (inactive)
CCCCNS(=O)(=O)c1ccc(OC)c2ncccc12,568,4.1% (inactive),16.3% (inactive),115%,-1.9% (inactive),93%,-0.337 (inactive),-4.1e-05 (inactive),0.00627 (inactive),-12.5% (inactive),-11.5% (inactive)
N#Cc1c(/N=C/c2ccco2)sc2c1CCC2,657,11.9% (inactive),0.6% (inactive),105%,-12.4% (inactive),104%,-0.507 (inactive),-0.000202 (inactive),0.00356 (inactive),-16.4% (inactive),-42.7% (inactive)
N#C/C(C(=O)c1ccccc1)=C1/CCCN1,328,0.4% (inactive),-10.6% (inactive),109%,-66.4% (inactive),134%,-0.567 (inactive),-5.4e-05 (inactive),0.00513 (inactive),4.87% (inactive),-17.4% (inactive)
O=C(Nc1ccccc1)N1C(=O)C2(OCCO2)c2ccccc21,397,6.5% (inactive),-15.7% (inactive),91.7%,-75.2% (inactive),105%,-0.542 (inactive),-0.000137 (inactive),0.00486 (inactive),14.1% (inactive),7.78% (inactive)
Cc1onc(-c2ccccc2)c1C(N)=O,506,-11.2% (inactive),-1.6% (inactive),98.5%,-158% (inactive),159%,-0.563 (inactive),-6.3e-05 (inactive),0.00641 (inactive),16% (inactive),16.2% (inactive)
O=C(NCCCN1CCN(CCCNC(=O)c2ccc(F)cc2)CC1)c1ccc(F)cc1,364,-1.1% (inactive),-1.8% (inactive),109%,4.2% (inactive),102%,-0.528 (inactive),1.1e-05 (inactive),0.00616 (inactive),14.8% (inactive),23.9% (inactive)
COC(=O)C1=C(C)NC(C)=C(C(=O)OC)C1c1cc2cc(C)ccc2[nH]c1=O,509,11.1% (inactive),-7.7% (inactive),102%,-103% (inactive),136%,-0.493 (inactive),-2.9e-05 (inactive),0.00508 (inactive),18.9% (inactive),30.9% (inactive)
CC(=O)c1cccc(NC(=O)N2C3CCC2CC(O)(c2cccnc2)C3)c1 (centres undefined),602,9.7% (inactive),-21.4% (inactive),104%,-27.6% (inactive),106%,-0.259 (inactive),3.9e-06 (inactive),0.0059 (inactive),-7.02% (inactive),16.5% (inactive)
CCOC(=O)NC(=O)CSc1nnc(C)s1,804,4.3% (inactive),-0.4% (inactive),105%,-130% (inactive),135%,-0.421 (inactive),-9.6e-06 (inactive),0.00543 (inactive),18.9% (inactive),17.5% (inactive)
CC(=O)Nc1nc(-c2ccccc2)nc(C)c1C(C)=O,366,8% (inactive),15% (inactive),88.5%,32.4% (inactive),87.6%,-0.572 (inactive),2e-05 (inactive),0.0072 (inactive),-8.51% (inactive),2.89% (inactive)
